ChEMBL document CHEMBL1240347, “MK-7009, a potent and selective inhibitor of hepatitis C virus NS3/4A protease” (Antimicrob Agents Chemother, 2010)

What was measured:
[1] = Inhibition of Hepatitis C virus genotype 2b NS3/4A protease activity; design: species or system Hepatitis C virus subtype 2b
Procedure, shortened: (§1)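 Recombinant NS3/4A protease was expressed in and purified from E. coli. Inhibition was measured by a time-resolved, internally quenched fluorescence assay at low enzyme concentration. Kis were reported.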

Hepatitis C virus [2] = test: Antiviral activity against Hepatitis C virus containing NS3/4a ps20 sequence by transient cell-base protease activity; format: functional, organism-based, Hepacivirus hominis
Procedure, shortened: (§2)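 Transient cell-based phenotype assay of protease activity, using NS3/4A sequences cloned from plasma of HCV-infected patients. EC50s were determined.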

[3] = biological target: Chymotrypsin-like elastase family member 1 (Homo sapiens, UniProt Q9UNI1); test: Inhibition of human Pancreatic elastase 1
[4] = Volume of distribution in dog at 2 mg/kg, iv by LC/MS/MS analysis; format: ADME, organism-based, Canis lupus familiaris; design: dose 2 mg/kg, route intravenous; details: in vivo
Procedure, shortened: (§3)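 Fasted animals received an IV bolus in DMSO at 1.0 ml/kg for rats and 0.1 ml/kg for dogs and rhesus monkeys, at 2 mg/kg; n = 3 per species. Blood was drawn into EDTA tubes at set times, and plasma was separated by centrifugation and stored at −70°C. Drug was quantified by LC/MS/MS after protein precipitation.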

Hepatitis C virus [5] = test: Antiviral activity against Hepatitis C virus containing NS3/4a ps30 sequence by transient cell-base protease activity; format: functional, organism-based, Hepacivirus hominis; procedure, shortened: as §2
Hepatitis C virus [6] = test: Antiviral activity against Hepatitis C virus containing NS3/A156T protease mutant activity by TaqMan-based assay; format: functional, organism-based, Hepacivirus hominis
Procedure, shortened: (§4)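 Panel of stable HCV replicon cell lines carrying NS3 protease mutations. Replicon RNA read out by a TaqMan-based assay, and EC50 values determined.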

[7] = Metabolic stability in chimpanzee liver assessed as drug level at 10 mg/kg, po after 12 hrs by LC/MS/MS analysis; format: ADME, organism-based, Pan troglodytes; design: dose 10 mg/kg, route oral; details: read-out: Drug uptake
Procedure, shortened: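 Two uninfected chimpanzees were dosed orally in chocolate milk vehicle (0.67 ml/kg). A liver biopsy (~200 μl) was taken under sedation at the single 12-h time point, homogenized in 4 volumes of deionized water, and analysed by LC/MS/MS after protein precipitation.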

Hepatitis C virus [8] = test: Antiviral activity against Hepatitis C virus containing NS3/F43S protease mutant activity by TaqMan-based assay; format: functional, organism-based, Hepacivirus hominis
[9] = Half life in rat at 2 mg/kg, iv by LC/MS/MS analysis; format: ADME, organism-based; design: dose 2 mg/kg, route intravenous; details: in vivo
Procedure, shortened: (§5)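 Fasted animals received an intravenous bolus in DMSO at 1.0 ml/kg (rat), 0.1 ml/kg (dog) or 0.1 ml/kg (rhesus), with n = 3. Blood was drawn into EDTA tubes, and plasma was separated by centrifugation and stored at −70°C. Drug was quantified by LC/MS/MS after protein precipitation.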

Neutrophil elastase = biological target: T1, Neutrophil elastase (Homo sapiens, UniProt P08246); test: Inhibition of human Neutrophil elastase 2
T1 sequence (P08246 whole entry): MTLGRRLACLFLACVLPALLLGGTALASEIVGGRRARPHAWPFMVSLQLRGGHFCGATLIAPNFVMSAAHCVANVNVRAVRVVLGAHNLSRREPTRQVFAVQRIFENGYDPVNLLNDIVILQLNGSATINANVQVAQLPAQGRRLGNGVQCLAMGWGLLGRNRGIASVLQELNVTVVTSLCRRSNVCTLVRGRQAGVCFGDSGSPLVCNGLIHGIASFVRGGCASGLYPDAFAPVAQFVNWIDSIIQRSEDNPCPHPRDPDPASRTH

Hepatitis C virus [10] = test: Antiviral activity against Hepatitis C virus containing NS3/4a ps31 sequence by transient cell-base protease activity; format: functional, organism-based, Hepacivirus hominis; procedure, shortened: as §2
[11] = Half life in dog at 2 mg/kg, iv by LC/MS/MS analysis; format: ADME, organism-based, Canis lupus familiaris; design: dose 2 mg/kg, route intravenous; details: in vivo; procedure, shortened: as §5
[12] = Inhibition of Hepatitis C virus genotype 2a NS3/4A protease activity; design: species or system Hepatitis C virus subtype 2a; procedure, shortened: as §1
Chymase = biological target: T2, Chymase (Homo sapiens, UniProt P23946); test: Inhibition of human Chymase
T2 sequence (P23946 whole entry): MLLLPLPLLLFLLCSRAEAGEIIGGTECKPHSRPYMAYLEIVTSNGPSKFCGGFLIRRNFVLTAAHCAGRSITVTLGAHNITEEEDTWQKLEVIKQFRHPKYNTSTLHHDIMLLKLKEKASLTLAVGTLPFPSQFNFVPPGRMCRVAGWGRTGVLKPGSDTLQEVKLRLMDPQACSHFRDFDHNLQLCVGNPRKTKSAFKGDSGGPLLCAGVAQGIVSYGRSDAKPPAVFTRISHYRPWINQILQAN

[13] = Metabolic stability in dog liver assessed as drug level at 5 mg/kg, po after 24 hrs by LC/MS/MS analysis; format: ADME, organism-based, Canis lupus familiaris; design: dose 5 mg/kg, route oral; details: read-out: Drug uptake
Procedure, shortened: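 Single oral dose in polyethylene glycol 400 (2.0 ml/kg). A liver biopsy (~200 μl) was taken under sedation and homogenized in 4 volumes of deionized water. Drug was quantified by LC/MS/MS after protein precipitation.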

[14] = Half life in rhesus monkey at 2 mg/kg, iv by LC/MS/MS analysis; format: ADME, organism-based, Macaca mulatta; design: dose 2 mg/kg, route intravenous; details: in vivo; procedure, shortened: as §5
Hepatitis C virus [15] = test: Antiviral activity against Hepatitis C virus containing NS3/4a H77 sequence by transient cell-base protease activity; format: functional, organism-based, Hepacivirus hominis
Hepatitis C virus [16] = test: Antiviral activity against Hepatitis C virus containing NS3/R155K protease mutant activity by TaqMan-based assay; format: functional, organism-based, Hepacivirus hominis; procedure, shortened: as §4
[17] = Plasma clearance in rhesus monkey at 2 mg/kg, iv by LC/MS/MS analysis; format: ADME, organism-based, Macaca mulatta; design: dose 2 mg/kg, route intravenous; procedure, shortened: as §3
[18] = Inhibition of Hepatitis C virus genotype 1a NS3/4A protease activity; design: species or system Hepatitis C virus subtype 1a; procedure, shortened: as §1
[19] = AUC (0-24 hrs) in rhesus monkey at 2 mg/kg, iv by LC/MS/MS analysis; format: ADME, organism-based, Macaca mulatta; design: time < 24 hr, dose 2 mg/kg, route intravenous; details: plasma; procedure, shortened: as §5
[20] = AUC (0-24 hrs) in dog at 2 mg/kg, iv by LC/MS/MS analysis; format: ADME, organism-based, Canis lupus familiaris; design: time < 24 hr, dose 2 mg/kg, route intravenous; details: plasma; procedure, shortened: as §5
Hepatitis C virus [21] = test: Antiviral activity against Hepatitis C virus containing NS3/4a ps38 sequence by transient cell-base protease activity; format: functional, organism-based, Hepacivirus hominis; procedure, shortened: as §2
Procathepsin L = Procathepsin L (Homo sapiens, UniProt P07711); test: Inhibition of human Cathepsin L
[22] = AUC (0-24 hrs) in chimpanzee at 10 mg/kg, po by LC/MS/MS analysis; format: ADME, organism-based, Pan troglodytes; design: time < 24 hr, dose 10 mg/kg, route oral; details: plasma
Procedure, shortened: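 Two HCV-uninfected chimpanzees (about 57 and 52 kg) drank the dose voluntarily in a chocolate milk vehicle (0.67 ml/kg). EDTA plasma was stored at −70°C and quantified by LC/MS/MS after protein precipitation.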

[23] = AUC (0-24 hrs) in dog at 5 mg/kg, po by LC/MS/MS analysis; format: ADME, organism-based, Canis lupus familiaris; design: time < 24 hr, dose 5 mg/kg, route oral; details: plasma
Procedure, shortened: (§6)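 Dosed orally as a solution in polyethylene glycol 400 (2.0 ml/kg), with n = 3. EDTA plasma was centrifuged off and held at −70°C. Drug levels were determined by LC/MS/MS following protein precipitation.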

Cathepsin S = Cathepsin S (Homo sapiens, UniProt P25774); test: Inhibition of human Cathepsin S
Hepatitis C virus [24] = test: Antiviral activity against Hepatitis C virus containing NS3/D168Y protease mutant activity by TaqMan-based assay; format: functional, organism-based, Hepacivirus hominis
[25] = AUC (0-24 hrs) in rhesus monkey at 5 mg/kg, po by LC/MS/MS analysis; format: ADME, organism-based, Macaca mulatta; design: time < 24 hr, dose 5 mg/kg, route oral; details: plasma; procedure, shortened: as §6
Hepatitis C virus [26] = test: Inhibition of Hepatitis C virus genotype 1b NS3/4A protease activity; design: species or system Hepatitis C virus subtype 1b; procedure, shortened: as §1
Hepatitis C virus [27] = test: Antiviral activity against Hepatitis C virus containing NS3/4a Con1 sequence by transient cell-base protease activity; format: functional, organism-based, Hepacivirus hominis
Hepatitis C virus [28] = test: Antiviral activity against Hepatitis C virus containing NS3/4a ps37 sequence by transient cell-base protease activity; format: functional, organism-based, Hepacivirus hominis; procedure, shortened: as §2

Chain of Cathepsin S (P25774 whole entry): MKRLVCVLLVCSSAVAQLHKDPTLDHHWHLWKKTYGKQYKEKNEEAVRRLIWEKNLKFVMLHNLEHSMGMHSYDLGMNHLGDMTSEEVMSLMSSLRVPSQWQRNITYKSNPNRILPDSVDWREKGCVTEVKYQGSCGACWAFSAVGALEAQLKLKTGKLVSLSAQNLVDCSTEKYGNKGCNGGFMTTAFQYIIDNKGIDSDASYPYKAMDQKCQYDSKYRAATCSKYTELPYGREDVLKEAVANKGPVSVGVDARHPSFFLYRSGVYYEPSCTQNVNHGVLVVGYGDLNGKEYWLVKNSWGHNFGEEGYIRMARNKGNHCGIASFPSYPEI
Chain of Procathepsin L (P07711 whole entry): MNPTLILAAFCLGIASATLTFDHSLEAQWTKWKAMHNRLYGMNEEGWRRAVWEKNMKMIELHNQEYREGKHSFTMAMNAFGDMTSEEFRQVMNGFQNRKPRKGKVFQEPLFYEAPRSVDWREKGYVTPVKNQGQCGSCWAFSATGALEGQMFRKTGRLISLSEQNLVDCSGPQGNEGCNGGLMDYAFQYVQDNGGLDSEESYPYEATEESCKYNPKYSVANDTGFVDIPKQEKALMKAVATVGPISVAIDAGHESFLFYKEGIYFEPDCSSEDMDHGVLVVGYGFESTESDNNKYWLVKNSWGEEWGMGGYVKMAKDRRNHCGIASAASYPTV
Chain of Chymotrypsin-like elastase family member 1 (Q9UNI1 whole entry): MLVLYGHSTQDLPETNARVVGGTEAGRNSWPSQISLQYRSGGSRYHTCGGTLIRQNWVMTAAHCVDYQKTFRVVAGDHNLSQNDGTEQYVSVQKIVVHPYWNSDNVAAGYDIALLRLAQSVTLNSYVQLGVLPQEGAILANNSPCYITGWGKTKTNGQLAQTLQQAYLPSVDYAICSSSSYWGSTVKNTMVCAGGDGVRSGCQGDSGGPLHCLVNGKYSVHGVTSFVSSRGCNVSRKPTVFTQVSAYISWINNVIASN

CC[C@@H]1C[C@]1(NC(=O)[C@@H]1C[C@@H]2CN1C(=O)[C@H](C(C)(C)C)NC(=O)OCC(C)(C)CCCCc1cccc3c1CN(C3)C(=O)O2)C(=O)NS(=O)(=O)C1CC1 [VANIPREVIR] showed a Ki [1] of 1.4 nM, an EC50 (Hepatitis C virus [2]) of 2.9 nM and an IC50 [3] of over 10000 nM. For the same compound, the Vd [4] was 0.3 L/kg, the EC50 (Hepatitis C virus [5]) was 27 nM and the EC50 (Hepatitis C virus [6]) was 200 nM. For the same compound, the concentration at 12 h [7] was 31 µM, the EC50 (Hepatitis C virus [8]) was 7.8 nM and the half-life [9] was 0.9 h. For the same compound, the IC50 (Neutrophil elastase) was over 10000 nM, the EC50 (Hepatitis C virus [10]) was 3.4 nM and the half-life [11] was 1.2 h. The Ki [12] was 1 nM, the IC50 (Chymase) was over 10000 nM and the concentration at 24 h [13] was 0.6 µM. For the same compound, the half-life [14] was 1.3 h, the EC50 (Hepatitis C virus [15]) was 4.5 nM and the EC50 (Hepatitis C virus [16]) was 350 nM. For the same compound, the clearance [17] was 18 mL/min/kg, the Ki [18] was 0.07 nM and the AUC(0-t) at 24 h [19] was 2.5 µM·h. It also gave an AUC(0-t) at 24 h [20] of 4.1 µM·h, an EC50 (Hepatitis C virus [21]) of 6 nM and an IC50 (Procathepsin L) of over 10000 nM. The AUC(0-t) at 24 h [22] was 5.2 µM·h, the AUC(0-t) at 24 h [23] was 1.2 µM·h and the IC50 (Cathepsin S) was over 10000 nM. It also gave an EC50 (Hepatitis C virus [24]) of 430 nM, an AUC(0-t) at 24 h [25] of 0.05 µM·h and a Ki (Hepatitis C virus [26]) of 0.06 nM. It also gave an EC50 (Hepatitis C virus [27]) of 4.1 nM and an EC50 (Hepatitis C virus [28]) of 6.5 nM.
